Data set [1] can be described thus: Antagonist activity at Pseudomonas aeruginosa LasR expressed in Escherichia coli BL21 DE3 after 4 to 6 hrs by GFP reporter gene assay. In outline:
(§1)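 GFP-based LasR antagonist bioassay. IC50 is the mean of triplicate runs, range as 95% confidence interval. Percent inhibition of GFP is measured at 100 μM relative to Br-HSL positive control, which is set at 100% inhibition.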

In data set [2] the target is T1, Transcriptional activator protein LasR (Pseudomonas aeruginosa (strain ATCC 15692 / PAO1 / 1C / PRS 101 / LMG12228)) (UniProt P25084).
T1 sequence (whole entry): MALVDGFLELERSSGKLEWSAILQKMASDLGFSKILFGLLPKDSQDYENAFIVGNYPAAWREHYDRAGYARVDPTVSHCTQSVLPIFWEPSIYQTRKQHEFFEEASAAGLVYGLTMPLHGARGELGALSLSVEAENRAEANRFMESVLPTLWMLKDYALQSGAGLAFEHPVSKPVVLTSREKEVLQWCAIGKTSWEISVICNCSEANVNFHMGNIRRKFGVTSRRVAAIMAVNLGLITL
Nature of the data set: Antagonist activity at Pseudomonas aeruginosa LasR expressed in Escherichia coli BL21 DE3 at 100 uM after 4 to 6 hrs by GFP reporter gene assay relative to Br-HSL. The method, boiled down:
as §1

The target of data set [3] is T1, Transcriptional activator protein LasR (Pseudomonas aeruginosa (strain ATCC 15692 / PAO1 / 1C / PRS 101 / LMG12228)). The data set can be described thus: Antagonist activity at LasR in Pseudomonas aeruginosa PAO1 assessed as decrease in pyocyanin level in cell-free supernatants after 12 hrs. In outline:
(§2)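 Cell-free supernatants from PAO1 or PA14 cultures. Pyocyanin is read directly as absorbance at 695 nm, in triplicate. Cell density is read at A600 in parallel.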

The target is the same in data set [4]. The data set can be described thus: Irreversible antagonist activity at Pseudomonas aeruginosa LasR expressed in Escherichia coli BL21 DE3 at 10 to 100 uM after 4 to 6 hrs by GFP reporter gene assay in presence of LasR agonist 3-oxo-C12HSL. The method, boiled down: (§3)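 Competition format of the GFP LasR bioassay: antagonist held at a fixed concentration while a dose-response curve of native agonist 3-oxo-C12 HSL is run; the maximal activation and the curve are compared.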

For data set [5] the target is unchanged. The data set can be described thus: Antagonist activity at LasR in Pseudomonas aeruginosa PA14 assessed as decrease in pyocyanin level in cell-free supernatants after 12 hrs. In outline: as §2
Data set [6] shares this target. The data set can be described thus: Antagonist activity at LasR in Pseudomonas aeruginosa PAO1 assessed as decrease in pyocyanin level in extracted and acidified cell-free supernatants after 12 hrs. The method, boiled down:
(§4)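 Cell-free culture supernatants undergo a pyocyanin-selective extraction and acidification, then absorbance is read at 520 nm.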

Data set [7] shares this target. The data set can be described thus: Antagonist activity at LasR in Pseudomonas aeruginosa PA14 assessed as decrease in pyocyanin level in extracted and acidified cell-free supernatants after 12 hrs. In outline: as §4
In data set [8] the test system is Pseudomonas aeruginosa. The data set can be described thus: Effect on growth of Pseudomonas aeruginosa PAO1 at 12.5 to 25 uM. Type of data set: organism-based. The note with it: in vivo. In outline:
(§5)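 Growth of PAO1 and PA14 in the pyocyanin cultures is followed by cell density at A600.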

The subject of data set [9] is Pseudomonas aeruginosa. Nature of the data set: Effect on growth of Pseudomonas aeruginosa PA14 at 12.5 to 25 uM. The method, boiled down:
as §5

Data set [10] concerns the target T1, Transcriptional activator protein LasR (Pseudomonas aeruginosa (strain ATCC 15692 / PAO1 / 1C / PRS 101 / LMG12228)). The data set can be described thus: Antagonist activity at LasR in Pseudomonas aeruginosa PA14 assessed as inhibition of static biofilm formation after 48 hrs by crystal violet staining. In outline:
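Static PA14 cultures; 48 h biofilms quantified by crystal violet staining, absorbance at 550 nm.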

The target is the same in data set [11]. Nature of the data set: Antagonist activity at LasR in Pseudomonas aeruginosa PA14 assessed as inhibition of static biofilm thickness grown in rich media after 36 hrs by SYTO-9 nucleic acid staining-based confocal microscopic analysis. In outline:
(§6)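 PA14 biofilms grown 36 h in Luria broth, stained with SYTO-9 and imaged by confocal fluorescence microscopy. Biomass and thickness are computed from the images. Images are taken in duplicate and imaging is repeated three times.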

The target is the same in data set [12]. The data set can be described thus: Antagonist activity at LasR in Pseudomonas aeruginosa PA14 assessed as inhibition of overall static biofilm biomass grown in rich media after 36 hrs SYTO-9 nucleic acid staining-based confocal microscopic analysis. In outline:
as §6

The target is the same in data set [13]. Nature of the data set: Antagonist activity at LasR in Pseudomonas aeruginosa PA14 assessed as inhibition of static biofilm biomass grown in rich media at 12.5 to 25 uM after 36 hrs SYTO-9 nucleic acid staining-based confocal microscopic analysis.
The target is the same in data set [14]. The data set can be described thus: Antagonist activity at LasR in Pseudomonas aeruginosa PA14 assessed as inhibition of static biofilm thickness grown in rich media at 12.5 to 25 uM after 36 hrs SYTO-9 nucleic acid staining-based confocal microscopic analysis.
The target is the same in data set [15]. The data set can be described thus: Antagonist activity at LasR in Pseudomonas aeruginosa PA14 assessed as inhibition of overall static biofilm morphology grown in rich media at 12.5 to 25 uM after 36 hrs SYTO-9 nucleic acid staining-based confocal microscopic analysis.
Data set [16] concerns Pseudomonas aeruginosa. The data set can be described thus: Effect on growth of Pseudomonas aeruginosa up to 200 uM. The class given is organism-based. Conditions: in vivo. In outline: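 Bacterial growth is monitored by OD600 at concentrations up to 200 μM.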
For data set [17], the target named is T2, Transcriptional activator protein LasR (Pseudomonas aeruginosa (strain ATCC 15692 / PAO1 / 1C / PRS 101 / LMG12228), UniProt P25084).
T2 sequence (P25084 whole entry): T1 sequence (whole entry)
Nature of the data set: Agonist activity at Pseudomonas aeruginosa LasR expressed in Escherichia coli BL21 DE3 after 4 to 6 hrs by GFP reporter gene assay.

The target in data set [18] is T2, Transcriptional activator protein LasR. The data set can be described thus: Agonist activity at Pseudomonas aeruginosa LasR.
Data set [19] addresses T1, Transcriptional activator protein LasR (Pseudomonas aeruginosa (strain ATCC 15692 / PAO1 / 1C / PRS 101 / LMG12228)). Nature of the data set: Irreversible antagonist activity at Pseudomonas aeruginosa LasR expressed in Escherichia coli BL21 DE3 at 10 to 50 uM after 4 to 6 hrs by GFP reporter gene assay in presence of LasR agonist 3-oxo-C12HSL. The method, boiled down: as §3
(In general: In a reporter assay the amount or activity of a reporter protein is the signal.)

Data set [20] shares this target. Nature of the data set: Non-competitive antagonist activity at Pseudomonas aeruginosa LasR expressed in Escherichia coli BL21 DE3 at 40 to 80 uM after 4 to 6 hrs by GFP reporter gene assay in presence of LasR agonist 3-oxo-C12HSL. In outline:
as §3

Structures are written as SMILES. Activity calls are given as the source filed them. The calls are words filed in the database; no cut-off is given here. A value given as a limit tells only on which side of the number the result lay.

Broadly, the IC50 is the concentration at which inhibition is half-maximal. Lower therefore signals inhibition by little substance. As a reminder, the inhibition is the change of the read-out against control, counted positive when it falls. As usually defined, the EC50 is the concentration that produces a half-maximal response. Lower therefore signals greater potency.

`O=C(CCl)NCC(=O)Oc1c(Br)cc(Br)cc1CC(=O)Nc1ccccc1[N+](=O)[O-]` registered an IC50 in data set [1] of 73.8 µM. The inhibition in [2] came to 91%.
The compound `O=C(CCCN1C(=O)C=CC1=O)Oc1c(Br)cc(Br)cc1CNC(=O)c1ccccc1[N+](=O)[O-]` showed an IC50 in data set [1] of 1.5 µM. The inhibition is 101% in data set [2]; “Dose-dependent effect” in [3]; “Dose-dependent effect” in data set [5]; “Dose-dependent effect” in data set [6]; “Dose-dependent effect” in data set [7]; “Dose-dependent effect” in data set [10]. The inhibition entry in data set [11] and in data set [12] was “Dose-dependent effect” in each case. Further, the inhibition entry in [4], in data set [13], in data set [14] and in [15] was “Active” throughout. Also, the Activity entry in the data set on Pseudomonas aeruginosa [8] and in the data set on Pseudomonas aeruginosa [9] was “Non-toxic” in each case.
In the case of `O=C(Cc1cc(Br)cc(Br)c1OCCCN=C=S)Nc1ccccc1[N+](=O)[O-]`, the IC50 in data set [1] was > 200 µM. In addition, the inhibition in [2] came to 55%. Also, in the data set on Pseudomonas aeruginosa [16], the Activity entry is “Non-toxic”.
In [1], `O=C(CCN1C(=O)C=CC1=O)Oc1c(Br)cc(Br)cc1CNC(=O)c1ccccc1[N+](=O)[O-]` displayed an IC50 of 51.9 µM. The inhibition in [2] came out at 32%.
The compound `O=C(CCl)NCCC(=O)Oc1c(Br)cc(Br)cc1CC(=O)Nc1ccccc1[N+](=O)[O-]` registered an IC50 in [1] of 99.5 µM. Besides, in [2], the inhibition was 79%.
For `O=C(Cc1cc(Br)cc(Br)c1OC(=O)CCCN1C(=O)C=CC1=O)Nc1ccccc1[N+](=O)[O-]` the same measures were 78.1 µM and 30%.
On to `O=C(Cc1cc(Br)cc(Br)c1OC(=O)CCN1C(=O)CCC1=O)Nc1ccccc1[N+](=O)[O-]`, for which the IC50 in [1] is > 100 µM. In addition, in data set [17], the EC50 is 0.0036 µM.
Regarding `O=C(CCCN=C=S)Oc1c(Br)cc(Br)cc1CNC(=O)c1ccccc1[N+](=O)[O-]`, the IC50 in data set [1] is > 200 µM. For the same compound, the inhibition in data set [2] turned out to be 26%. In addition, in the data set with Pseudomonas aeruginosa [16], the Activity entry was “Non-toxic”.
For `O=C(Cc1cc(Br)cc(Br)c1OC(=O)CCCN=C=S)Nc1ccccc1[N+](=O)[O-]` the same measures were 148 µM, 69% and “Non-toxic”.
In the case of `O=C(Cc1ccc(Br)cc1)N[C@H]1CCOC1=O`, in [1], the IC50 came out at 16.4 µM.
The compound `O=C(Oc1c(Br)cc(Br)cc1CNC(=O)c1ccccc1[N+](=O)[O-])c1ccccc1Cl` came in with an EC50 in data set [18] of 0.028 µM.
`O=C(Cc1cc(Br)cc(Br)c1OC(=O)CCN1C(=O)C=CC1=O)Nc1ccccc1[N+](=O)[O-]` registered an IC50 in data set [1] of 3.6 µM. Besides, the inhibition in [2] turned out to be 98%. Besides, in data set [19], the inhibition result is “Active”.
`O=C(Cc1cc(Br)cc(Br)c1OC(=O)CN1C(=O)C=CC1=O)Nc1ccccc1[N+](=O)[O-]` had an IC50 in data set [1] of 86.8 µM. Also, the inhibition in [2] was 56%.
On to `O=C(CCCN1C(=O)CCC1=O)Oc1c(Br)cc(Br)cc1CNC(=O)c1ccccc1[N+](=O)[O-]`, for which, in data set [1], the IC50 was > 100 µM. This compound also gave an EC50 in data set [17] of 0.119 µM.
In the case of `O=C(Cc1cc(Br)cc(Br)c1OCCCCN=C=S)Nc1ccccc1[N+](=O)[O-]`, it took 145 µM to reach half-maximal inhibition in [1] (IC50). The inhibition in data set [2] amounted to 61%. In the data set on Pseudomonas aeruginosa [16], the Activity entry is “Non-toxic”. Also, the inhibition result in data set [20] is “Active”.
